Experimental data: ChEMBL document CHEMBL1153518 (J Med Chem, 2009)

How the values were obtained:
MT4 [1] = test: Cytotoxicity against human MT4 cells assessed as decrease in cell viability; type: cell-based
Procedure, shortened: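 MT-4 viability was measured by automated propidium iodide-based cell counting, enumerating total and dead cells in untreated and compound-treated cultures.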

Human alphaherpesvirus 1 [2] = test: Antiviral activity against HSV1 KOS infected in HEL cells assessed as inhibition of virus-induced cytopathicity; type: functional, organism-based; settings: Human alphaherpesvirus 1, KOS
Procedure, shortened: (§1)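 Confluent human embryonic lung fibroblast monolayers inoculated with 100 CCID50 virus. After 1–2 h adsorption, residual virus was removed and cultures were incubated with varying compound concentrations. Cytopathicity was scored once untreated infected controls reached full cytopathicity.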

Human alphaherpesvirus 2 = test: Antiviral activity against HSV2 G infected in HEL cells assessed as inhibition of virus-induced cytopathicity; type: functional, organism-based; settings: Human alphaherpesvirus 2, strain G; procedure, shortened: as §1
Human alphaherpesvirus 1 [3] = test: Antiviral activity against acyclovir […]-resistant thymidine kinase-deficient HSV1 KOS infected in HEL cells assessed as inhibition of virus-induced cytopathicity; type: functional, organism-based; settings: Human alphaherpesvirus 1, KOS; procedure, shortened: as §1
[4] = Cytotoxicity against HEL cells assessed as concentration required to cause alteration in cell alteration by microscopically; type: cell-based; settings: human
HEL = test: Cytotoxicity against HEL cells assessed as inhibition of cell proliferation; type: cell-based; settings: Homo sapiens
[5] = tested on: Human immunodeficiency virus 1; test: Antiviral activity against HIV1 3B/Lai infected in human CEM cells assessed as inhibition of virus-induced cytopathicity after 4 days; type: functional, organism-based; settings: Human immunodeficiency virus 1, 3B/Lai, CCRF-CEM, 96 h
Procedure, shortened: (§2)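 Human CEM cells (~3 × 10^5 cells/mL) infected with 100 CCID50 per mL of HIV-1(IIIB) or HIV-2(ROD), then seeded into wells holding compound dilutions. Incubated 4 days at 37°C. Giant cell formation was scored microscopically.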

[6] = tested on: Human immunodeficiency virus 2; test: Antiviral activity against HIV2 ROD infected in human CEM cells assessed as inhibition of virus-induced cytopathicity after 4 days; type: functional, organism-based; settings: Human immunodeficiency virus 2, ISOLATE ROD, CCRF-CEM, 96 h; procedure, shortened: as §2
MT4 [7] = test: Cytotoxicity against human MT4 cells assessed as inhibition of cell proliferation; type: cell-based
[8] = tested on: Human immunodeficiency virus 1; test: Antiviral activity against HIV1 3B/Lai infected in human MT4 cells assessed as suppression of p24 production after 3 days; type: functional, organism-based; settings: Human immunodeficiency virus 1, 3B/Lai, MT4, 72 h
Procedure, shortened: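 MT-4 cells (1 × 10^4 cells/mL) in fresh medium infected with X4LAI.04 stock, 10 μL (0.7 ng p24) per mL of cell suspension. Mixed with medium carrying compound dilutions and kept at 37°C. After 3 days, p24 was measured in culture supernatants.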

CCRF-CEM = test: Cytotoxicity against human CEM cells assessed as decrease in cell viability; type: cell-based

SMILES	IC50 (MT4 [1])	EC50 (Human alphaherpesvirus 1 [2])	EC50 (Human alphaherpesvirus 2)	EC50 (Human alphaherpesvirus 1 [3])	MCC [4]	IC50 (HEL)	EC50 [5]	EC50 [6]	CC50 (MT4 [7])	EC50 [8]	IC50 (CCRF-CEM)
COC(=O)[C@H](C)NP(=O)(OCCOCn1cnc2c(=O)[nH]c(N)nc21)Oc1cccc2ccccc12 (stereo partly drawn)	18.7 µM	16 µM	10 µM	79 µM	> 50 µM	> 100 µM	10 µM	13 µM	> 150 µM	4.7 µM	–
CC(C)(NP(=O)(OCCOCn1cnc2c(=O)[nH]c(N)nc21)Oc1ccccc1)C(=O)OCc1ccccc1 (stereo not drawn)	> 150 µM	1.4 µM	0.8 µM	5.5 µM	> 100 µM	–	–	> 100 µM	> 150 µM	7 µM	> 100 µM
Nc1nc2c(ncn2COCCOP(=O)(NCC(=O)OCc2ccccc2)Oc2ccccc2)c(=O)[nH]1 (stereo not drawn)	–	3 µM	0.8 µM	9 µM	> 100 µM	–	> 100 µM	> 100 µM	–	–	> 100 µM
C[C@H](NP(=O)(OCCOCn1cnc2c(=O)[nH]c(N)nc21)Oc1cccc2ccccc12)C(=O)OCc1ccccc1 (stereo partly drawn)	> 150 µM	2 µM	1.4 µM	10 µM	≥ 20 µM	20 µM	15 µM	8.9 µM	–	0.8 µM	–
CCCOC(=O)[C@H](C)NP(=O)(OCCOCn1cnc2c(=O)[nH]c(N)nc21)Oc1cccc2ccccc12 (stereo partly drawn)	–	5.5 µM	1.9 µM	16 µM	≥ 50 µM	68 µM	6.6 µM	24 µM	–	10 µM	–
CC(C)[C@H](NP(=O)(OCCOCn1cnc2c(=O)[nH]c(N)nc21)Oc1ccccc1)C(=O)OCc1ccccc1 (stereo partly drawn)	–	2 µM	0.85 µM	7.5 µM	> 100 µM	–	> 50 µM	> 50 µM	–	–	≥ 100 µM
COC(=O)[C@@H](NP(=O)(OCCOCn1cnc2c(=O)[nH]c(N)nc21)Oc1cccc2ccccc12)C(C)C (stereo partly drawn)	–	> 100 µM	> 100 µM	> 100 µM	> 100 µM	–	> 100 µM	> 100 µM	–	–	> 100 µM
Nc1nc2c(ncn2COCCOP(=O)(NC(Cc2ccccc2)C(=O)OCc2ccccc2)Oc2ccccc2)c(=O)[nH]1 (stereo not drawn)	–	17 µM	8 µM	–	> 50 µM	87 µM	26 µM	34 µM	–	16 µM	–
CN(C)/C=N/c1nc2c(ncn2COCCOP(=O)(NC(C)(C)C(=O)OCc2ccccc2)Oc2ccccc2)c(=O)[nH]1 (stereo not drawn)	> 150 µM	–	–	–	–	–	> 100 µM	> 100 µM	> 150 µM	70 µM	> 100 µM
CC(C)OC(=O)[C@H](C)NP(=O)(OCCOCn1cnc2c(=O)[nH]c(N)nc21)Oc1ccccc1 (stereo partly drawn)	> 150 µM	10 µM	8.5 µM	27 µM	> 50 µM	> 100 µM	–	> 100 µM	> 150 µM	> 150 µM	> 100 µM
C[C@@H](NP(=O)(OCCOCn1cnc2c(=O)[nH]c(N)nc21)Oc1ccccc1)C(=O)OCc1ccccc1 (stereo partly drawn)	–	2 µM	1.4 µM	23 µM	> 100 µM	–	–	> 250 µM	–	–	≥ 250 µM
Nc1nc2c(ncn2COCCOP(=O)(Oc2ccccc2)N2CCC[C@H]2C(=O)OCc2ccccc2)c(=O)[nH]1 (stereo partly drawn)	–	> 100 µM	> 100 µM	> 100 µM	> 100 µM	> 100 µM	> 20 µM	> 20 µM	–	–	> 100 µM
Nc1nc2c(ncn2COCCO)c(=O)[nH]1 [ACYCLOVIR]	> 250 µM	–	–	–	> 100 µM	–	> 250 µM	> 250 µM	> 250 µM	–	> 250 µM
CC(C)OC(=O)[C@H](C)NP(=O)(OCCOCn1cnc2c(=O)[nH]c(N)nc21)Oc1cccc2ccccc12 (stereo partly drawn)	72.5 µM	15 µM	10 µM	≥ 45 µM	> 50 µM	> 100 µM	6.2 µM	12 µM	> 150 µM	5.4 µM	36 µM
CC[C@H](C)[C@H](NP(=O)(OCCOCn1cnc2c(=O)[nH]c(N)nc21)Oc1ccccc1)C(=O)OCc1ccccc1 (stereo partly drawn)	–	1.1 µM	1.1 µM	1.4 µM	> 100 µM	–	> 20 µM	> 20 µM	–	–	–
CN(C)/C=N/c1nc2c(ncn2COCCOP(=O)(NC(C)(C)C(=O)OCc2ccccc2)Oc2cccc3ccccc23)c(=O)[nH]1 (stereo not drawn)	140 µM	–	–	–	–	–	> 20 µM	> 20 µM	45 µM	15 µM	40 µM
CCOC(=O)[C@@H](NP(=O)(OCCOCn1cnc2c(=O)[nH]c(N)nc21)Oc1cccc2ccccc12)C(C)C (stereo partly drawn)	–	51 µM	32 µM	42 µM	> 100 µM	–	> 100 µM	> 100 µM	–	–	> 100 µM
C[C@H](NP(=O)(OCCOCn1cnc2c(=O)[nH]c(N)nc21)Oc1cccc2ccccc12)C(=O)OC(C)(C)C (stereo partly drawn)	> 150 µM	> 100 µM	50 µM	> 100 µM	> 50 µM	> 100 µM	> 100 µM	> 100 µM	> 150 µM	> 150 µM	> 100 µM
CC(C)(NP(=O)(OCCOCn1cnc2c(=O)[nH]c(N)nc21)Oc1cccc2ccccc12)C(=O)OCc1ccccc1 (stereo not drawn)	–	2.4 µM	1.6 µM	3.2 µM	> 50 µM	> 100 µM	≥ 100 µM	79 µM	–	–	> 100 µM
COC(=O)[C@@H](NP(=O)(OCCOCn1cnc2c(=O)[nH]c(/N=C/N(C)C)nc21)Oc1cccc2ccccc12)C(C)C (stereo partly drawn)	> 150 µM	–	–	–	–	–	> 100 µM	> 100 µM	> 150 µM	> 150 µM	> 100 µM
CC(C)C[C@H](NP(=O)(OCCOCn1cnc2c(=O)[nH]c(N)nc21)Oc1ccccc1)C(=O)OCc1ccccc1 (stereo partly drawn)	> 150 µM	0.8 µM	0.7 µM	1.4 µM	> 100 µM	–	> 20 µM	> 20 µM	17 µM	0.8 µM	> 20 µM
COC(=O)[C@H](NP(=O)(OCCOCn1cnc2c(=O)[nH]c(N)nc21)Oc1cccc2ccccc12)C(C)C (stereo partly drawn)	–	> 100 µM	> 100 µM	> 100 µM	> 100 µM	–	> 100 µM	> 100 µM	–	–	> 100 µM
CCOC(=O)[C@H](C)NP(=O)(OCCOCn1cnc2c(=O)[nH]c(N)nc21)Oc1cccc2ccccc12 (stereo partly drawn)	12 µM	32 µM	9.5 µM	32 µM	> 150 µM	> 100 µM	12 µM	42 µM	> 150 µM	1.7 µM	32 µM
C[C@H](NP(=O)(OCCOCn1cnc2c(=O)[nH]c(N)nc21)Oc1ccc(F)cc1)C(=O)OCc1ccccc1 (stereo partly drawn)	–	0.9 µM	0.5 µM	1.5 µM	> 100 µM	–	–	> 20 µM	–	–	76 µM
C[C@H](NP(=O)(OCCOCn1cnc2c(=O)[nH]c(N)nc21)Oc1ccccc1)C(=O)OCc1ccccc1 (stereo partly drawn)	33.8 µM	8 µM	4 µM	15 µM	> 50 µM	91 µM	16 µM	11 µM	> 150 µM	5.7 µM	42 µM
COC(=O)[C@H](C)NP(=O)(OCCOCn1cnc2c(=O)[nH]c(N)nc21)Oc1ccccc1 (stereo partly drawn)	–	20 µM	16 µM	79 µM	> 100 µM	–	17 µM	26 µM	–	15 µM	–
CN(C)/C=N/c1nc2c(ncn2COCCOP(=O)(Oc2ccccc2)N2CCC[C@H]2C(=O)OCc2ccccc2)c(=O)[nH]1 (stereo partly drawn)	> 150 µM	–	–	–	–	–	> 20 µM	> 20 µM	90 µM	30 µM	45 µM
